Bioassay records: PubChem BioAssay, several laboratories
KCNQ1 pot – potentiators or activators of KCNQ1 channel, primary screen, cell-based, thallium flux, high-throughput | Potassium voltage-gated channel subfamily KQT member 1 (Homo sapiens), P51787 | CHO-K1 KCNQ1, thallium flux FluxOR fluorescence; stronger effect = higher value | B-score at 10 µM | hit rate 0.35% among 310,000 | AID 2648, 2010;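 active = fluorescence ratio B-score, a plate-corrected score, at least three library SD, with initial intensity B-score within 5 SD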
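Test system: CHO-K1 cells stably expressing KCNQ1 / Medium: assay buffer / Also added: depolarizing K+/Tl+ stimulus, K2SO4 and Tl2SO4 each 12.5 mM in 5x stock / Incubation: 90 min dye loading and 20 min compound exposure, both at room temperature / Signal: thallium influx via FluxOR fluorescence, kinetic imaging / Evaluation: B score of baseline-normalized fluorescence ratio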
PHOSPHO1 inh – PubChem AID 1565. Phosphoethanolamine/phosphocholine phosphatase (Homo sapiens), Q8TCT1. recombinant PHOSPHO1, absorbance phosphatase assay. inhibition, % at 13.3 µM. hit rate 1.1% among 290,000; in the data active = inhibition above about 60%
Target sequence (Q8TCT1 whole entry, looked up): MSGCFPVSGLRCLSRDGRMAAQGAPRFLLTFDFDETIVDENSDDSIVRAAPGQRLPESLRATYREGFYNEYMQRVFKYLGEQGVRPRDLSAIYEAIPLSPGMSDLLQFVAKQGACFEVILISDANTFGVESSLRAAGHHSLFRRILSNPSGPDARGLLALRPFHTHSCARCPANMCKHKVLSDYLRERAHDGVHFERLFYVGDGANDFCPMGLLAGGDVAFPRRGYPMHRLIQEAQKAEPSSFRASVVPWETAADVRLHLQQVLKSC
KCNK3 inh – human KCNK3 channel inhibitors, primary screen, CHO cells, FluxOR thallium flux, B-score; B-score at 10 µM; hit rate 0.84% among 340,000; Potassium channel subfamily K member 3 (Homo sapiens), O14649; FluxOR fluorescence; stronger effect = lower value;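 active = B-score under library mean minus 4 SD, starting fluorescence ratio at most library mean plus 5 SD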;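 note: more negative B-score means stronger inhibition of thallium flux through KCNK3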
Target sequence (O14649 whole entry, looked up): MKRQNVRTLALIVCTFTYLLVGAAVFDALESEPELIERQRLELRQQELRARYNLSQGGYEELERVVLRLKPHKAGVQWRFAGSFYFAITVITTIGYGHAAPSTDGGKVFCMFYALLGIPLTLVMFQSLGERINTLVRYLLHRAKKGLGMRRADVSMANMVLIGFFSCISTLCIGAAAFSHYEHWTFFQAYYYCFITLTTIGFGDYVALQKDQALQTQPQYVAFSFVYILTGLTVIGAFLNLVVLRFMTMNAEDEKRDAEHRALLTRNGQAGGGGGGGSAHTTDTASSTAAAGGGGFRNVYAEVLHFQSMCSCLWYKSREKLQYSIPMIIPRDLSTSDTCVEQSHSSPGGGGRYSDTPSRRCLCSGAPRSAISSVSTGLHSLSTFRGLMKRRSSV
KCNQ1 inh – inhibitors of human KCNQ1 channel, primary screen, cell-based, thallium flux, high-throughput; B-score at 10 µM; AID 2642, 2010; Potassium voltage-gated channel subfamily KQT member 1 (Homo sapiens), P51787; hit rate 1.3% among 310,000; CHO-K1 KCNQ1, FluxOR thallium flux fluorescence; stronger effect = higher value;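 active = compounds whose thallium flux B-score, printed positive for inhibition, exceeds three library SD while starting fluorescence stays within three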;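 note: channel opened by potassium depolarization with thallium stimulus after 20 min compound exposure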
KCNK9 inh – KCNK9 potassium channel inhibitors, primary screen, HEK293 cells, thallium flux; Potassium channel subfamily K member 9 (Homo sapiens), Q9NPC2; FluxOR thallium flux fluorescence; stronger effect = lower value; B-score at 10 µM; hit rate 1.2% among 310,000; AID 488922, 2010;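 active = ratio B-score over 3 SD below the library mean, with starting fluorescence within 5 SD of its mean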;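 note: negative B-score means less thallium flux so channel inhibition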
hERG rescue – hERG rescue from dofetilide block, primary screen, cell-based, CHO-hERG, FluxOR thallium flux, dofetilide IC70. AID 1511, 2009. hit rate 0.51% among 310,000. dofetilide IC70 present. Voltage-gated inwardly rectifying potassium channel KCNH2 (Homo sapiens), Q12809. activation (rescue from dofetilide block), less the hit threshold, % at 10 µM;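 active = activation above the mean of controls blocked by dofetilide plus 5 SD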;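 note: thallium influx through hERG after potassium depolarization seen as dye fluorescence rise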
Each line names hits and unclear results; the compound was inactive in the other large screens. Compounds with a hit are over-represented: about 4% of the library has one in this group of screens.

O=C(N=NC(=O)c1ccco1)c1ccc2c(O)n(N3C(=O)c4ccccc4C3=O)c(O)c2c1	none
O=C(C[n+]1cccc(CNC(=O)c2ccc(OC(F)F)cc2)c1)Nc1cc(C(F)(F)F)ccc1Cl	none
CCOc1ccc(CCN2C(=O)CCC2(C)C(=O)NC(C)CC)cc1OCC (stereo unspecified)	none
Cc1nnc(SCC(=O)Nc2ccc(N3CCOCC3)cc2)o1	PHOSPHO1 inh 63
CCn1c(COc2ccc(C)cc2)nnc1SCc1ccc(C#N)cc1	PHOSPHO1 inh 94
Cc1ccc(C(=O)Cn2c(N3CCOCC3)nc3c2c(=O)n(C)c(=O)n3C)cc1	hERG rescue 5.0
CCN(C(=O)CCc1nc(-c2ccc(OC)cc2)no1)c1cc(OC)ccc1OC	KCNK9 inh -7.6
O=C(CSc1nc(-c2ccccc2)cs1)NC(=O)NCc1ccco1	none
COc1ccc(OCc2nnc(SCC(=O)Nc3ccccc3F)o2)cc1	none
Cc1ccccc1C(=O)NNC(=O)C(=O)Nc1cccc(Cl)c1C	KCNQ1 pot 47, hERG rescue 12.9
O=C(CSCc1ccc(Cl)cc1)NCc1ccc2c(c1)OCO2	none
COc1ccc(S(=O)(=O)N(C(C)=O)c2ccc3oc(=O)sc3c2)cc1	none
CCN(CC(=O)NCCc1ccc(S(N)(=O)=O)cc1)Cc1nc2cc(OC)c(OC)cc2c(=O)[nH]1	none
Cc1oc(-c2ccccc2F)nc1CSCC(=O)NC1CC1	PHOSPHO1 inh 75
Cc1nnc(SCC(=O)Nc2cccc(S(=O)(=O)N(C)c3ccccc3)c2)s1	KCNQ1 inh 6
O=C(Nc1nc2ccccc2[nH]1)c1ccccc1[N+](=O)[O-]	none
O=C(O)c1ccc(-n2c(-c3cc(C4CC4)[nH]n3)n[nH]c2=S)cc1	PHOSPHO1 inh 63
CCOC(=O)c1c(NC(=O)COC(=O)c2nccnc2N)sc2c1CCC2	KCNK3 inh -11 (no result: KCNQ1 pot, PHOSPHO1 inh, KCNQ1 inh, KCNK9 inh, hERG rescue)
COc1ccc2c(c1OC)C(=O)OC2Nc1nc(-c2ccc(-c3ccccc3)cc2)cs1 (stereo unspecified)	KCNK9 inh -7.1
CC[n+]1ccc(/C=C/c2ccc(N(C)C)cc2)c2ccccc21	KCNK3 inh -9.9 (no result: KCNQ1 pot, KCNQ1 inh, KCNK9 inh, hERG rescue)
O=C(NC(=S)N1CCOCC1)C12CCC3CC(CC(C3)C1)C2	none
O=C(NC(=S)Nc1ccccc1)c1csnn1	KCNQ1 pot 116, hERG rescue 63
COc1ccc(N2CSC3=C(C#N)C(c4cc(OC)ccc4OC)CC(=O)N3C2)c(OC)c1 (stereo unspecified)	PHOSPHO1 inh 94
Cc1c(NC(=O)c2ccc3c(c2)OCO3)cccc1-c1nc2ccccc2o1	hERG rescue 6.0
O=C(c1ccccc1O)N1N=C(c2ccccc2)CC1(O)C(F)(F)F (stereo unspecified)	KCNQ1 inh 6
CNc1oc(Cc2cccc3ccccc23)nc1C#N	none
COc1cnc(-c2ccccn2)nc1Oc1ccc(Cl)c2ccccc12	KCNK9 inh -8.06
O=C(NCCCN1CCCC1=O)c1ccc([N+](=O)[O-])s1	none (no result: PHOSPHO1 inh)
CC(C)Oc1ccc(CCC(=O)N/N=C/c2ccc3c(c2)OCO3)cc1	none
O=C(Cc1ccc(S(=O)(=O)N2CCOCC2)s1)Nc1nc2c(s1)CCCC2	PHOSPHO1 inh 93.6
O=C(Nc1nc2n(n1)C(c1ccccc1)CC(c1ccc(Cl)cc1)N2)c1ccco1 (stereo unspecified)	KCNK9 inh -6.9
Cc1ccc2[nH]c3c(c2c1)CN(C(=O)CN1CC(C)OC(C)C1)CC3 (stereo unspecified)	none (no result: KCNQ1 pot, KCNQ1 inh, KCNK9 inh, hERG rescue)
CCOC(=O)c1c(NC(=O)c2noc3c2CCCC3)sc(C)c1C	PHOSPHO1 inh 92.3 (no result: KCNQ1 pot, KCNK3 inh, KCNQ1 inh, KCNK9 inh, hERG rescue)
Cc1cccc(NC(=O)c2cc([N+](=O)[O-])ccc2NC2CCCCC2)c1	none
CCc1ccc(/C=N/NC(=O)c2cc(-c3ccccc3OC)nc3ccccc23)s1	KCNQ1 inh 6
O=C(O)/C(=C\c1ccc(-c2ccccc2[N+](=O)[O-])o1)c1ccccc1	none
COc1ccc(/C=N/NC(=O)c2cc(-c3ccc(C)cc3C)nc3ccccc23)cc1COC(C)=O	KCNK3 inh -8.8
COc1ccc(-c2c(C)nn(-c3ccccc3)c2N)cc1	none
O=C(c1ccccc1)c1ccc2nc(-c3ccc(NC(=O)c4ccccc4Br)cc3)[nH]c2c1	none
CCOCCCNc1nc(C)nc2c1nnn2Cc1c(F)cccc1Cl	PHOSPHO1 inh 65
Cn1c(SCCOc2ccccc2Cl)nnc1-c1ccncc1	none
O=C(COC(=O)c1ccc([N+](=O)[O-])o1)NCc1ccc2c(c1)OCO2	none (no result: KCNQ1 pot, PHOSPHO1 inh, KCNQ1 inh, KCNK9 inh, hERG rescue)
CC(C)(C)c1ccccc1NC(=O)c1c(O)c2cccc3c2n(c1=O)CC3	KCNQ1 inh 7 (no result: KCNK3 inh)
NS(=O)(=O)c1ccc(NC(=S)Nc2ccc(OCc3ccccc3)cc2)cc1	KCNQ1 pot 30
CCOC(=O)/C=c1\s/c(=C(\C#N)C(=O)NC)n(-c2ccccc2)c1=O	none
N#CC1=C(SCC(=O)NC23CC4CC(CC(C4)C2)C3)NC(=O)C(C#N)C12CCCCC2 (stereo unspecified)	KCNQ1 inh 10
Cc1nn(CC(=O)NCCCN2CCCCC2C)c(=O)c2cccn12 (stereo unspecified)	none
C(=N\NC1=Nc2cccc3cccc1c23)/c1cccnc1	none
c1ccc(OCCn2cnc3ccccc32)cc1	none
Cc1ccc(C(C)C)c(OCCCn2ccnc2C)c1	none
Cc1ccc([N+](=O)[O-])cc1-c1ccc(/C=C(\C#N)c2[nH]nc(N)c2C#N)o1	none
CCOC(=O)c1cc(C)sc1NC(=O)CN1CCN(C(=O)c2ccco2)CC1	KCNQ1 pot 9
Cc1nn(-c2ccc(F)cc2)c(-n2cccc2)c1C(=O)N1CCN(C(=O)c2ccco2)CC1	none
Cc1ccc(COC(=O)c2cccc(S(=O)(=O)N3CCCCC3)c2)cc1	KCNK3 inh -11 (no result: KCNQ1 pot, PHOSPHO1 inh, KCNQ1 inh, KCNK9 inh, hERG rescue)
CC(=O)c1cccc(OCc2cc(C(=O)N3CCC(N4CCCCC4)CC3)no2)c1	PHOSPHO1 inh 64
Cc1ccc(NC(=O)CCNC(=O)c2ccc(Cl)cc2)cc1F	none
Cc1ccc(-c2csc(/C(C#N)=C(\O)CCl)n2)cc1	KCNQ1 inh 6
O=C(Cc1cccc2ccccc12)Nc1ccc(Br)cc1C(=O)O	KCNQ1 inh 10
Cn1c(CCNC(=O)OC(C)(C)C)n[nH]c1=S	PHOSPHO1 inh 79
COc1ccc(C(=O)Nn2c(SCC(=O)N3CCC(C)CC3)nc3ccccc3c2=O)cc1	none
